Assay outcomes (PubChem)
The list is not random: actives were taken first. Their share in the collection is about 4%.
KCNK9 inh – KCNK9 potassium channel inhibitors, primary screen, HEK293 cells, thallium flux; Potassium channel subfamily K member 9 (Homo sapiens), Q9NPC2; FluxOR thallium flux fluorescence; active compounds read low; B-score at 10 µM; hit rate 1.2% among 310,000; AID 488922, 2010;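 active = ratio B-score over 3 SD below the library mean, with starting fluorescence within 5 SD of its mean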;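 also: negative B-score means less thallium flux so channel inhibition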
Target sequence (Q9NPC2 whole entry, looked up): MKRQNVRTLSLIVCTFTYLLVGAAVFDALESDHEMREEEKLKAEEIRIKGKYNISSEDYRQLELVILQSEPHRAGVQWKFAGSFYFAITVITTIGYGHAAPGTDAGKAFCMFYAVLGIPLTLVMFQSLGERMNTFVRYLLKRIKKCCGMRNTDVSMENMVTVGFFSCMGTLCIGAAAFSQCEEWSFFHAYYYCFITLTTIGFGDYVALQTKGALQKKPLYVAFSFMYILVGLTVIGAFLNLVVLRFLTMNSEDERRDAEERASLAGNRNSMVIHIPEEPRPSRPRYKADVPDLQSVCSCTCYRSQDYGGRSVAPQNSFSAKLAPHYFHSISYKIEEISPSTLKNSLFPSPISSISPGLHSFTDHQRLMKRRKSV
PHOSPHO1 block – PubChem AID 1565 | Phosphoethanolamine/phosphocholine phosphatase (Homo sapiens), Q8TCT1 | recombinant PHOSPHO1, absorbance phosphatase assay | inhibition, % at 13.3 µM | hit rate 1.1% among 290,000; in the data active = inhibition above about 60%
Target sequence (Q8TCT1 whole entry, looked up): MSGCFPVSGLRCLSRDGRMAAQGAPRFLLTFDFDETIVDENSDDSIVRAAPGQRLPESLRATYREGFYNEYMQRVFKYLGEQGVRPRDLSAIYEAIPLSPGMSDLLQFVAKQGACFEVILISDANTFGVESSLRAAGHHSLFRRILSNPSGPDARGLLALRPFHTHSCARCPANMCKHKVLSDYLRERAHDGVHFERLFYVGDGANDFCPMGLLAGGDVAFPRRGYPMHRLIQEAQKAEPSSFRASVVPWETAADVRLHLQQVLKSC
hERG rescue – hERG rescue from dofetilide block, primary screen, cell-based, CHO-hERG, FluxOR thallium flux, dofetilide IC70; Voltage-gated inwardly rectifying potassium channel KCNH2 (Homo sapiens), Q12809; dofetilide IC70 present; hit rate 0.51% among 310,000; activation (rescue from dofetilide block), less the hit threshold, % at 10 µM; AID 1511, 2009;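 active = activation above the mean of controls blocked by dofetilide plus 5 SD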;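 also: thallium influx through hERG after potassium depolarization seen as dye fluorescence rise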
KCNQ1 inh – inhibitors of human KCNQ1 channel, primary screen, cell-based, thallium flux, high-throughput. AID 2642, 2010. hit rate 1.3% among 310,000. Potassium voltage-gated channel subfamily KQT member 1 (Homo sapiens), P51787. CHO-K1 KCNQ1, FluxOR thallium flux fluorescence; active compounds read high. B-score at 10 µM;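 active = compounds whose thallium flux B-score, printed positive for inhibition, exceeds three library SD while starting fluorescence stays within three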;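 also: channel opened by potassium depolarization with thallium stimulus after 20 min compound exposure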
KCNQ1 pot – potentiators or activators of KCNQ1 channel, primary screen, cell-based, thallium flux, high-throughput; Potassium voltage-gated channel subfamily KQT member 1 (Homo sapiens), P51787; AID 2648, 2010; B-score at 10 µM; CHO-K1 KCNQ1, thallium flux FluxOR fluorescence; active compounds read high; hit rate 0.35% among 310,000;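 active = fluorescence ratio B-score, a plate-corrected score, at least three library SD, with initial intensity B-score within 5 SD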
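Test system: CHO-K1 cells stably expressing KCNQ1 / Medium: assay buffer / Also added: depolarizing K+/Tl+ stimulus, K2SO4 and Tl2SO4 each 12.5 mM in 5x stock / Incubation: 90 min dye loading and 20 min compound exposure, both at room temperature / Signal: thallium influx via FluxOR fluorescence, kinetic imaging / Evaluation: B score of baseline-normalized fluorescence ratio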
KCNK3 block – human KCNK3 channel inhibitors, primary screen, CHO cells, FluxOR thallium flux, B-score; Potassium channel subfamily K member 3 (Homo sapiens), O14649; FluxOR fluorescence; active compounds read low; B-score at 10 µM; hit rate 0.84% among 340,000;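 active = B-score under library mean minus 4 SD, starting fluorescence ratio at most library mean plus 5 SD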;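 also: more negative B-score means stronger inhibition of thallium flux through KCNK3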
Hits are given with their value; i = inactive; nt = not tested or not shown.

SMILES | KCNK9 inh | PHOSPHO1 block | hERG rescue | KCNQ1 inh | KCNQ1 pot | KCNK3 block
Cc1cc(/C=N/n2c(COc3ccccc3)nc3ccccc3c2=O)c(O)c([N+](=O)[O-])c1 | i | i | i | 13 | i | i
Cc1nc2sc(C(=O)O)c(N)c2c2c1COC(C)(C)C2 | i | 66 | i | i | i | i
CC(C)CCNC(=O)C1CCCCN1S(=O)(=O)c1ccc(F)cc1 (stereo unspecified) | i | i | 5.0 | i | i | i
O=C(Nc1cc([N+](=O)[O-])ccc1Cl)C(Sc1ccccc1)c1ccccc1 (stereo unspecified) | -7.1 | i | i | i | i | i
COc1cc(OC)c(N(C)S(=O)(=O)c2cccc(C(=O)NC(C)C3CC4CCC3C4)c2)cc1Cl (stereo unspecified) | i | i | i | i | i | i
Cc1nn(-c2ccccc2)c(C)c1/C=N/NC(=O)CSc1nnc(SCc2ccccc2Cl)s1 | i | i | i | 6 | i | i
COC(=O)C1=C(C)N(c2cccc(OC)c2)C(=O)/C1=C\c1ccco1 | -7.29 | i | i | i | i | i
O=S(=O)(c1ccc(Cl)cc1)N1CCSC1c1ccco1 (stereo unspecified) | i | 68.2 | i | i | i | i
Cc1csc(SCC(=O)c2ccc(S(=O)(=O)N3CCOCC3)cc2)n1 | i | 78 | i | i | i | i
Cn1cccc1/C=N/n1c(-c2ccc(C(C)(C)C)cc2)n[nH]c1=S | -7.7 | i | i | i | i | i
COc1ccc(CNC(=O)Cn2nc(C(F)(F)F)cc2C)cc1 | i | i | i | i | i | i
COc1ccc(C(=O)C[N+]2(C)CCOCC2)cc1 | i | 80 | i | i | i | i
Cc1cc(C)c(NS(=O)(=O)c2ccc(Cl)c(C(=O)O)c2)c(C)c1 | i | i | i | i | i | i
C/C(=N\NC(=O)c1cc2ccccc2cc1O)c1ccccn1 | i | i | i | i | 7 | i
COc1cc(NC(=O)Cn2cnc(S(=O)(=O)N3CCCC3)c2)cc(OC)c1OC | i | i | i | i | i | i
CN(C)c1ccc(C=c2c3ccccc3n3c2cc(-c2ccccc2)[n+]3C)cc1 | nt | nt | nt | nt | nt | -15
COc1ccc(CN2C(=O)c3ccccc3C(/C=N\OCc3ccc(F)cc3)C2=O)cc1 (stereo unspecified) | i | i | i | 10 | i | i
COc1cccc(CC(=O)OCC(=O)N(C)CC(=O)Nc2ccccc2Cl)c1 | nt | nt | nt | nt | nt | i
CCCc1cc(=O)n2nc(N3CCC(C(=O)N4CCN(c5ccc(OC)cc5)CC4)CC3)sc2n1 | i | 63.6 | i | i | i | i
Cc1cccc(-c2nnc(NC(=O)c3ccc(Cl)cc3)o2)c1 | i | i | i | i | 9 | i
c1coc(-c2nn3c(-c4ccco4)nnc3s2)c1 | i | 84 | i | i | i | i
N#Cc1cccc(C(=O)OCC(=O)N2CCCc3ccccc32)c1 | i | nt | i | i | i | i
O=C(c1cnn(-c2ccccc2)c1)c1ccc2ccccc2c1O | i | i | i | i | i | i
CCCOC(=O)c1cc(NC(=O)/C=C/c2ccccc2)ccc1O | -9.4 | i | i | i | i | nt
CCOC(=O)C1=C(c2ccccc2)NC(=O)NC1c1ccc(O)c(Cl)c1 (stereo unspecified) | i | i | 13 | i | i | i
SMILES | KCNK9 inh | PHOSPHO1 block | hERG rescue | KCNQ1 inh | KCNQ1 pot | KCNK3 block
Cc1ccc(O)c(C(=O)c2cc(C#N)c(=O)n(Cc3ccccc3)c2)c1 | i | i | i | i | i | i
COc1cc(OC)cc(C(=O)Nc2nc(CC(=O)NCc3ccccc3OC)cs2)c1 | i | nt | i | i | i | i
CC(=O)c1ccc(N2CCN(C(=O)/C=C/c3ccc(S(=O)(=O)N4CCOCC4)cc3)CC2)cc1 | i | i | i | i | i | i
CNC(=S)NNC(=O)c1sccc1OCc1cccc(C(F)(F)F)c1 | i | 69 | i | i | i | i
COc1ccccc1NS(=O)(=O)c1cc(C(=O)NCCC(C)C)ccc1F | i | i | i | i | i | i
Clc1ccc(-c2cn3nc4c(nc3n2)CCCC4)cc1 | i | 88 | i | i | i | i
COC(=O)c1cn(C)c2ccc(S(=O)(=O)N3CCCCC3)cc2c1=O | i | i | i | i | i | i
COc1cc(C)c(NC(c2ccccc2)c2ccccc2)cc1OC | i | i | i | i | i | i
O=C(CSc1nnc(COc2ccccc2)n1-c1ccccc1)c1ccccc1 | i | 76 | i | i | i | i
CCN1CCc2c(sc(NC(=O)c3ccc(S(=O)(=O)N(C)c4ccccc4)cc3)c2C(=O)NC)C1 | i | i | i | 21 | i | i
Nc1ncccc1OCc1ccc(Br)cc1 | i | i | i | i | i | i
COc1cc2c(cc1OC)C1=CC(=O)C(=O)N1C(C)(C)C2 | i | i | i | 12 | i | i
Cn1c(=O)c2c(ncn2CC(=O)OCC(=O)Nc2ccc(F)cc2Cl)n(C)c1=O | nt | nt | nt | nt | nt | i
CCn1cc(/C=C(\NC(=O)c2ccccc2)C(=O)NCCCN2CCOCC2)c2ccccc21 | i | i | i | i | i | i
Cc1ccc(C)c(NC(=S)NNC(=O)c2cc3c(s2)CCC(C)C3)c1 (stereo unspecified) | i | i | 9.3 | i | i | i
COc1ccc(Cl)cc1N1C(=O)C2CCCN2C1c1ccc(F)c(F)c1 (stereo unspecified) | i | i | i | i | i | i
Cn1c(-c2ccc(C(C)(C)C)cc2)n[nH]c1=S | i | 69 | i | i | i | i
COc1ccc(NC(=O)c2ccc(CNc3c(N4CCCC4)c(=O)c3=O)cc2)cc1Cl | i | 66 | i | i | i | i
CCn1c(O)c(N=NC(=O)CNC(=O)c2ccccc2F)c2ccccc21 | i | i | i | i | i | i
O=S(Cc1ccc(Br)cc1)Cc1nnc(SCc2c(F)cccc2Cl)n1-c1ccccc1 (stereo unspecified) | i | i | i | i | i | i
COc1ccc(-c2nc(-c3ccccc3)c(-c3cc([N+](=O)[O-])ccc3C)[nH]2)cc1O | -10.3 | i | i | 7 | i | i
CN(C(=O)CSc1ncnc2sc(-c3ccccc3)cc12)C1CCS(=O)(=O)C1 (stereo unspecified) | i | i | 49 | i | 77 | i
O=C(NCCN1C(=O)S/C(=C\c2cccnc2)C1=O)C1CC(=O)N(Cc2ccco2)C1 (stereo unspecified) | i | i | i | i | i | i
CCn1c(=S)[nH]c2scc(-c3cccs3)c2c1=O | i | i | 100 | i | 112 | i
